Reference: ChEMBL document CHEMBL4184251, “Potentiation of the activity of β-lactam antibiotics by farnesol and its derivatives” (Bioorg Med Chem Lett, 2018)
In brackets after ≈: the same amount, converted by molar mass.

Assays:
[1] = tested on: Staphylococcus aureus; assay: Potentiation of oxacillin-induced antimicrobial activity against methicillin-susceptible Staphylococcus aureus ATCC 29213 at 256 ug/ml (reference value: oxacillin alone MIC = 0.4 ug/ml); assay type: functional
[2] = tested on: Staphylococcus aureus; assay: Potentiation of oxacillin-induced antimicrobial activity against methicillin-resistant Staphylococcus aureus NRS123 at 256 ug/ml (reference value: oxacillin alone MIC = 24 ug/ml); assay type: functional
[3] = tested on: Staphylococcus aureus; assay: Potentiation of oxacillin-induced antimicrobial activity against methicillin-susceptible Staphylococcus aureus ATCC 29213 at 256 ug/ml relative to oxacillin alone; assay type: functional
[4] = tested on: Staphylococcus aureus; assay: Potentiation of oxacillin-induced antimicrobial activity against methicillin-resistant Staphylococcus aureus NRS123 at 256 ug/ml relative to oxacillin alone; assay type: functional
[5] = Solubility in aqueous solution; assay type: physicochemical; conditions: buffer
[6] = tested on: Staphylococcus aureus; assay: Potentiation of oxacillin-induced antimicrobial activity against methicillin-resistant Staphylococcus aureus NRS100 at 256 ug/ml (reference value: oxacillin alone MIC = >256 ug/ml); assay type: functional
[7] = tested on: Staphylococcus aureus; assay: Potentiation of oxacillin-induced antimicrobial activity against methicillin-resistant Staphylococcus aureus NRS70 at 256 ug/ml (reference value: oxacillin alone MIC = 32 ug/ml); assay type: functional
[8] = tested on: Staphylococcus aureus; assay: Antimicrobial activity against methicillin-resistant Staphylococcus aureus NRS70 by micro-dilution method; assay type: functional
Method in brief: (§1)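 Broth microdilution MIC in cation-adjusted Mueller-Hinton II medium supplemented with 1% Tween-80 (CAMHB-T), needed to disperse the farnesol-type compounds. Compounds tested from 2 to 2048 μg/mL.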

[9] = tested on: Staphylococcus aureus; assay: Potentiation of ampicillin-induced antimicrobial activity against methicillin-resistant Staphylococcus aureus NRS123 at 256 ug/ml (reference value: ampicillin alone MIC = 12 ug/ml); assay type: functional
[10] = tested on: Staphylococcus aureus; assay: Potentiation of ampicillin-induced antimicrobial activity against methicillin-susceptible Staphylococcus aureus ATCC 29213 at 256 ug/ml relative to ampicillin alone; assay type: functional
[11] = tested on: Staphylococcus aureus; assay: Potentiation of ampicillin-induced antimicrobial activity against methicillin-resistant Staphylococcus aureus NRS100 at 256 ug/ml relative to ampicillin alone; assay type: functional
[12] = tested on: Staphylococcus aureus; assay: Potentiation of oxacillin-induced antimicrobial activity against methicillin-resistant Staphylococcus aureus NRS70 at 256 ug/ml relative to oxacillin alone; assay type: functional
[13] = tested on: Staphylococcus aureus; assay: Antimicrobial activity against methicillin-susceptible Staphylococcus aureus ATCC 29213 by micro-dilution method; assay type: functional; method in brief: as §1
[14] = tested on: Staphylococcus aureus; assay: Potentiation of ampicillin-induced antimicrobial activity against methicillin-susceptible Staphylococcus aureus ATCC 29213 at 256 ug/ml (reference value: ampicillin alone MIC = 0.5 ug/ml); assay type: functional
[15] = tested on: Staphylococcus aureus; assay: Potentiation of ampicillin-induced antimicrobial activity against methicillin-resistant Staphylococcus aureus NRS123 at 256 ug/ml relative to ampicillin alone; assay type: functional
[16] = tested on: Staphylococcus aureus; assay: Antimicrobial activity against methicillin-resistant Staphylococcus aureus NRS123 by micro-dilution method; assay type: functional; method in brief: as §1
[17] = tested on: Staphylococcus aureus; assay: Potentiation of ampicillin-induced antimicrobial activity against methicillin-resistant Staphylococcus aureus NRS70 at 256 ug/ml (reference value: ampicillin alone MIC = 16 ug/ml); assay type: functional
[18] = tested on: Staphylococcus aureus; assay: Potentiation of oxacillin-induced antimicrobial activity against methicillin-resistant Staphylococcus aureus NRS100 at 256 ug/ml relative to oxacillin alone; assay type: functional
[19] = tested on: Staphylococcus aureus; assay: Potentiation of ampicillin-induced antimicrobial activity against methicillin-resistant Staphylococcus aureus NRS70 at 256 ug/ml relative to ampicillin alone; assay type: functional
[20] = tested on: Staphylococcus aureus; assay: Potentiation of oxacillin-induced antimicrobial activity against methicillin-resistant Staphylococcus aureus NRS100 at 256 ug/ml by checkerboard assay; assay type: functional
Method in brief: (§2)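 Checkerboard combination of oxacillin with the farnesol-type compound. Synergy scored by the fractional inhibitory concentration index (FICI).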

[21] = tested on: Staphylococcus aureus; assay: Antimicrobial activity against methicillin-resistant Staphylococcus aureus NRS100 by micro-dilution method; assay type: functional; method in brief: as §1
[22] = tested on: Staphylococcus aureus; assay: Potentiation of oxacillin-induced antimicrobial activity against methicillin-resistant Staphylococcus aureus NRS70 at 256 ug/ml by checkerboard assay; assay type: functional; method in brief: as §2
[23] = tested on: Staphylococcus aureus; assay: Potentiation of ampicillin-induced antimicrobial activity against methicillin-resistant Staphylococcus aureus NRS100 at 256 ug/ml (reference value: ampicillin alone MIC = 16 ug/ml); assay type: functional
[24] = tested on: Staphylococcus aureus; assay: Potentiation of ampicillin-induced antimicrobial activity against methicillin-resistant Staphylococcus aureus NRS70 relative to untreated ampicillin alone; assay type: functional
[25] = tested on: Staphylococcus aureus; assay: Potentiation of ampicillin-induced antimicrobial activity against methicillin-susceptible Staphylococcus aureus ATCC 29213 at 1000 ug/ml relative to ampicillin alone; assay type: functional
[26] = tested on: Staphylococcus aureus; assay: Potentiation of ampicillin-induced antimicrobial activity against methicillin-resistant Staphylococcus aureus NRS70 at 1000 ug/ml (reference value: ampicillin alone MIC = 16 ug/ml); assay type: functional
[27] = tested on: Staphylococcus aureus; assay: Potentiation of oxacillin-induced antimicrobial activity against methicillin-resistant Staphylococcus aureus NRS70 at 1000 ug/ml (reference value: oxacillin alone MIC = 32 ug/ml); assay type: functional
[28] = tested on: Staphylococcus aureus; assay: Potentiation of oxacillin-induced antimicrobial activity against methicillin-susceptible Staphylococcus aureus ATCC 29213 at 1000 ug/ml relative to oxacillin alone; assay type: functional
[29] = tested on: Staphylococcus aureus; assay: Potentiation of oxacillin-induced antimicrobial activity against methicillin-resistant Staphylococcus aureus NRS100 at 1000 ug/ml by checkerboard assay; assay type: functional; method in brief: as §2
[30] = tested on: Staphylococcus aureus; assay: Potentiation of ampicillin-induced antimicrobial activity against methicillin-resistant Staphylococcus aureus NRS123 at 1000 ug/ml relative to ampicillin alone; assay type: functional
[31] = tested on: Staphylococcus aureus; assay: Potentiation of oxacillin-induced antimicrobial activity against methicillin-resistant Staphylococcus aureus NRS100 relative to untreated oxacillin alone; assay type: functional
[32] = tested on: Staphylococcus aureus; assay: Potentiation of oxacillin-induced antimicrobial activity against methicillin-resistant Staphylococcus aureus NRS100 at 1000 ug/ml relative to oxacillin alone; assay type: functional
[33] = tested on: Staphylococcus aureus; assay: Potentiation of oxacillin-induced antimicrobial activity against methicillin-resistant Staphylococcus aureus NRS70 at 1000 ug/ml relative to oxacillin alone; assay type: functional
[34] = tested on: Staphylococcus aureus; assay: Potentiation of ampicillin-induced antimicrobial activity against methicillin-resistant Staphylococcus aureus NRS100 at 1000 ug/ml relative to ampicillin alone; assay type: functional
[35] = tested on: Staphylococcus aureus; assay: Potentiation of ampicillin-induced antimicrobial activity against methicillin-resistant Staphylococcus aureus NRS70 at 1000 ug/ml relative to ampicillin alone; assay type: functional
[36] = tested on: Staphylococcus aureus; assay: Potentiation of oxacillin-induced antimicrobial activity against methicillin-resistant Staphylococcus aureus NRS123 at 1000 ug/ml (reference value: oxacillin alone MIC = 24 ug/ml); assay type: functional
[37] = tested on: Staphylococcus aureus; assay: Potentiation of ampicillin-induced antimicrobial activity against methicillin-resistant Staphylococcus aureus NRS100 at 1000 ug/ml (reference value: ampicillin alone MIC = 16 ug/ml); assay type: functional
[38] = tested on: Staphylococcus aureus; assay: Potentiation of oxacillin-induced antimicrobial activity against methicillin-resistant Staphylococcus aureus NRS70 relative to untreated oxacillin alone; assay type: functional
[39] = tested on: Staphylococcus aureus; assay: Potentiation of ampicillin-induced antimicrobial activity against methicillin-susceptible Staphylococcus aureus ATCC 29213 at 1000 ug/ml (reference value: ampicillin alone MIC = 0.5 ug/ml); assay type: functional
[40] = tested on: Staphylococcus aureus; assay: Potentiation of oxacillin-induced antimicrobial activity against methicillin-resistant Staphylococcus aureus NRS100 at 1000 ug/ml (reference value: oxacillin alone MIC = >256 ug/ml); assay type: functional
[41] = tested on: Staphylococcus aureus; assay: Potentiation of oxacillin-induced antimicrobial activity against methicillin-resistant Staphylococcus aureus NRS70 at 1000 ug/ml by checkerboard assay; assay type: functional; method in brief: as §2
[42] = tested on: Staphylococcus aureus; assay: Potentiation of oxacillin-induced antimicrobial activity against methicillin-resistant Staphylococcus aureus NRS123 at 1000 ug/ml relative to oxacillin alone; assay type: functional
[43] = tested on: Staphylococcus aureus; assay: Potentiation of ampicillin-induced antimicrobial activity against methicillin-resistant Staphylococcus aureus NRS123 at 1000 ug/ml (reference value: ampicillin alone MIC = 12 ug/ml); assay type: functional
[44] = tested on: Staphylococcus aureus; assay: Potentiation of ampicillin-induced antimicrobial activity against methicillin-resistant Staphylococcus aureus NRS100 relative to untreated ampicillin alone; assay type: functional
[45] = tested on: Staphylococcus aureus; assay: Potentiation of oxacillin-induced antimicrobial activity against methicillin-susceptible Staphylococcus aureus ATCC 29213 at 1000 ug/ml (reference value: oxacillin alone MIC = 0.4 ug/ml); assay type: functional
[46] = tested on: Staphylococcus aureus; assay: Potentiation of oxacillin-induced antimicrobial activity against methicillin-resistant Staphylococcus aureus NRS70 at 128 ug/ml relative to oxacillin alone; assay type: functional
[47] = tested on: Staphylococcus aureus; assay: Potentiation of oxacillin-induced antimicrobial activity against methicillin-resistant Staphylococcus aureus NRS70 at 128 ug/ml by checkerboard assay; assay type: functional; method in brief: as §2
[48] = tested on: Staphylococcus aureus; assay: Potentiation of oxacillin-induced antimicrobial activity against methicillin-resistant Staphylococcus aureus NRS100 at 128 ug/ml by checkerboard assay; assay type: functional; method in brief: as §2
[49] = tested on: Staphylococcus aureus; assay: Potentiation of ampicillin-induced antimicrobial activity against methicillin-resistant Staphylococcus aureus NRS100 at 128 ug/ml (reference value: ampicillin alone MIC = 16 ug/ml); assay type: functional
[50] = tested on: Staphylococcus aureus; assay: Potentiation of ampicillin-induced antimicrobial activity against methicillin-resistant Staphylococcus aureus NRS70 at 128 ug/ml relative to ampicillin alone; assay type: functional
[51] = tested on: Staphylococcus aureus; assay: Potentiation of oxacillin-induced antimicrobial activity against methicillin-resistant Staphylococcus aureus NRS100 at 128 ug/ml (reference value: oxacillin alone MIC = >256 ug/ml); assay type: functional
[52] = tested on: Staphylococcus aureus; assay: Potentiation of ampicillin-induced antimicrobial activity against methicillin-resistant Staphylococcus aureus NRS100 at 128 ug/ml relative to ampicillin alone; assay type: functional
[53] = tested on: Staphylococcus aureus; assay: Potentiation of oxacillin-induced antimicrobial activity against methicillin-resistant Staphylococcus aureus NRS70 at 128 ug/ml (reference value: oxacillin alone MIC = 32 ug/ml); assay type: functional
[54] = tested on: Staphylococcus aureus; assay: Potentiation of ampicillin-induced antimicrobial activity against methicillin-resistant Staphylococcus aureus NRS70 at 128 ug/ml (reference value: ampicillin alone MIC = 16 ug/ml); assay type: functional

CC(C)=CCC/C(C)=C/CC/C(C)=C/CNP(O)(O)=S
MIC [1]: 0.4 µg/mL
MIC [2]: 16 µg/mL
fold change (FC) [3]: 1
fold change (FC) [4]: 1.5
solubility [5]: Soluble
MIC [6]: 2 µg/mL
MIC [7]: 1 µg/mL
MIC [8]: 512 µg/mL (≈ 1610 µM)
MIC [9]: 8 µg/mL
fold change (FC) [10]: 1
fold change (FC) [11]: 5.3
fold change (FC) [12]: 32
MIC [13]: 512 µg/mL (≈ 1610 µM)
MIC [14]: 0.5 µg/mL
fold change (FC) [15]: 1.5
MIC [16]: 512 µg/mL (≈ 1610 µM)
MIC [17]: 6 µg/mL
fold change (FC) [18]: >128
fold change (FC) [19]: 2.7
fractional inhibitory concentration index (FICI) [20]: 0.53 - 1.13
MIC [21]: 512 µg/mL (≈ 1610 µM)
fractional inhibitory concentration index (FICI) [22]: 0.53 - 1.13
MIC [23]: 3 µg/mL

CC(C)=CCC/C(C)=C/CC/C(C)=C/CO [FARNESOL]
fold change (FC) [24]: 256
fold change (FC) [25]: 1
MIC [26]: 4 µg/mL
MIC [27]: 12 µg/mL
fold change (FC) [28]: 0.8
fractional inhibitory concentration index (FICI) [29]: 0.53 - 1.13
MIC [8]: 2050 µg/mL (≈ 9210 µM)
fold change (FC) [30]: 4
fold change (FC) [31]: >64
fold change (FC) [32]: >32
fold change (FC) [33]: 2.7
fold change (FC) [34]: 4
fold change (FC) [35]: 4
MIC [13]: 2050 µg/mL (≈ 9210 µM)
MIC [36]: 2 µg/mL
MIC [37]: 4 µg/mL
MIC [16]: 2050 µg/mL (≈ 9210 µM)
fold change (FC) [38]: 96
MIC [39]: 0.5 µg/mL
MIC [40]: 8 µg/mL
fractional inhibitory concentration index (FICI) [41]: 0.53 - 1.13
fold change (FC) [42]: 12
MIC [43]: 3 µg/mL
fold change (FC) [44]: 24
MIC [21]: 2050 µg/mL (≈ 9210 µM)
MIC [45]: 0.5 µg/mL

CC(C)=CCC/C(C)=C/CC/C(C)=C/CN
MIC [1]: 0.5 µg/mL
fold change (FC) [46]: 1
MIC [2]: 0.75 µg/mL
fold change (FC) [3]: 0.8
fold change (FC) [4]: 32
fractional inhibitory concentration index (FICI) [47]: 0.53 - 1.13
fractional inhibitory concentration index (FICI) [48]: 0.53 - 1.13
MIC [49]: 8 µg/mL
MIC [8]: 256 µg/mL (≈ 1160 µM)
MIC [9]: 1 µg/mL
fold change (FC) [10]: 2.5
fold change (FC) [50]: 1
MIC [51]: > 256 µg/mL
MIC [13]: 512 µg/mL (≈ 2310 µM)
MIC [14]: 0.2 µg/mL
fold change (FC) [52]: 2
fold change (FC) [15]: 12
MIC [16]: 512 µg/mL (≈ 2310 µM)
MIC [53]: 32 µg/mL
MIC [54]: 16 µg/mL
MIC [21]: 256 µg/mL (≈ 1160 µM)
